Common to all, as to assay type: cell-based
One test relates to A549 cells. The test is described as follows: MTT. In a few lines: (§1)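 MTT assay on A549, HeLa and MRC9 cells, with cells kept in the dark or irradiated at 450 nm (15.5 mW cm−2, 15 min). […] IC50 values were derived for dark and light conditions. For A549 and HeLa, PI = IC50,dark/IC50,light.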
Test [1] relates to HeLa cells. The test is described as follows: MTT. The gist of the method:
as §1

Another test concerns normal MRC9 cells. As to the kind of experiment: MTT. The gist of the method:
as §1

Test [2] has as its system HeLa cells. As to the kind of experiment: Mitochondrial membrane potential with JC-1. The note with it: 50 μM, 15 min, positive control. The gist of the method: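 HeLa cells were untreated, given CCCP (50 μM, 15 min) as positive control, or treated with the test compound (4.5 nM, 24 h). Treated cells were then kept in the dark for 24 h or irradiated (450 nm, 15.5 mW cm−2, 15 min) and incubated 24 h more. Staining used JC-1 (2 μg mL−1, 20 min; λex 488 nm; monomer emission 510–530 nm, J-aggregate emission 590–610 nm).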

From publication PMC12510370 (Chemical Science, 2025) come the findings set out here.

Like-named read-outs stand apart in the source and are kept apart here.

Turning to “1-phenyl-5-thioxo-5,6-dihydro-[1,2,4]triazolo[1,5-c]quinazolin-1-ium-2-thiolate [p-Httqt]”, the IC50 in the test with A549 cells (read-out: IC50,dark, A549, in the dark) is over 100 µM; in the test on A549 cells (read-out: IC50,light, A549, irradiation at 450 nm (15.5 mW cm^−2, 15 min)) it was over 100 µM; with HeLa cells [1] (read-out: IC50,dark, in the dark), over 100 µM; in the test on HeLa cells [1] (read-out: IC50,light, irradiation at 450 nm (15.5 mW cm^−2, 15 min)), over 100 µM; with normal MRC9 cells (read-out: IC50,dark, MRC9, in the dark) it was over 100 µM; in the test on normal MRC9 cells (read-out: IC50,light, MRC9, irradiation at 450 nm (15.5 mW cm^−2, 15 min)), over 100 µM.

With `N#CC(C#N)=NNc1cccc(Cl)c1` [CCCP, carbonyl cyanide m-chlorophenyl hydrazone], the “mitochondrial membrane potential (JC-1)” value with HeLa cells [2] is recorded as “reduced the intensity of the red channel”.
